Results taken from ChEMBL document CHEMBL5257036, “Benzophenone-nucleoside derivatives as telomerase inhibitors: Design, synthesis and anticancer evaluation in vitro and in vivo” (Eur J Med Chem, 2016).
pIC50: −log10 of the molar value. Calls of active or inactive are those of the source. The calls are words filed in the database; no cut-off is given here.

How the values were obtained:
HepG2 = assay: Antiproliferative activity against human HepG2 cells measured after 48 hrs by MTT assay; type: functional, cell-based; conditions: HepG2, 48 h
How it was run: (§1)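 Cells grown to log phase in RPMI 1640 with 10% FBS, seeded at 3 × 10⁴ cells/mL, and preincubated 24 h at 37 °C, 5% CO₂. Compounds were added at pre-set concentrations to 6 wells each, with doxorubicin as reference, and exposed for 48 h. MTT was then added and absorbance read at 570 nm.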

[1] = target: T1, Telomerase reverse transcriptase (Homo sapiens, UniProt O14746); assay: Inhibition of telomerase activity in human SGC-7901 cells incubated for 24 hrs by TRAP-PCR-ELISA assay; type: cell-based
T1 sequence (O14746 whole entry): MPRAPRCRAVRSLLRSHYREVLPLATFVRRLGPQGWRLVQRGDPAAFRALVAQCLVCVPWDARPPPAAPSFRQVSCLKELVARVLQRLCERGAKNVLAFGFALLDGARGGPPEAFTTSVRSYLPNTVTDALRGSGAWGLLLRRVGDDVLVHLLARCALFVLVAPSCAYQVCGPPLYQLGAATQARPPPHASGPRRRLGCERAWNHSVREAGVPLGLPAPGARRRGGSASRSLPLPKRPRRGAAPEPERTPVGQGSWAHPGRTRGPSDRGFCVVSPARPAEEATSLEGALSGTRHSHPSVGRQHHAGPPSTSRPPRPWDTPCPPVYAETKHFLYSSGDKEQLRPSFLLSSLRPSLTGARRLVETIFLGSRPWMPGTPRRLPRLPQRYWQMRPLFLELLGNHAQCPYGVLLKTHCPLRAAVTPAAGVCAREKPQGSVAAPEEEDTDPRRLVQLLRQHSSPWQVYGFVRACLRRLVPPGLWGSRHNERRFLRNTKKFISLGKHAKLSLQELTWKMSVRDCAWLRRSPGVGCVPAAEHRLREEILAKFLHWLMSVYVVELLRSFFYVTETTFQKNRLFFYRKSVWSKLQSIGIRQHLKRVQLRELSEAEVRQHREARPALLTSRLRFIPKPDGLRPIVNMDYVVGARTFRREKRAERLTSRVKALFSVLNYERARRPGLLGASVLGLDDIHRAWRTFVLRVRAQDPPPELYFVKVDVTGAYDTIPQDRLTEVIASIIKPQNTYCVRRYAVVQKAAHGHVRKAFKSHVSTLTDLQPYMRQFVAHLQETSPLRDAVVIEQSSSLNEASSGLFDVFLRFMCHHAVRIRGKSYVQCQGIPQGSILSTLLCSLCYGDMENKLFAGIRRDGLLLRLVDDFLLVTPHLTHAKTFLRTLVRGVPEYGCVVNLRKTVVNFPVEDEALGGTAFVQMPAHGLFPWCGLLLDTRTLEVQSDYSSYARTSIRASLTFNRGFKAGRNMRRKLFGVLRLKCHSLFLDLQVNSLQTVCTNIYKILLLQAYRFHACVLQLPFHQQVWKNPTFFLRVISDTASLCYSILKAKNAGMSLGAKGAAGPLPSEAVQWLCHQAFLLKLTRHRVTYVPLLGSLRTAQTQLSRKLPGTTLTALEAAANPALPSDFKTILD
How it was run: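 Extract was mixed with TRAP reaction mix, incubated 25 °C for 30 min, then 35 PCR cycles (94/50/72 °C). Products detected by anti-DIG-peroxidase ELISA at 490 nm; mean ± SD.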

SGC-7901 = assay: Antiproliferative activity against human SGC-7901 cells measured after 48 hrs by MTT assay; type: functional, cell-based; conditions: SGC-7901, 48 h; how it was run: as §1
SMMC-7721 = assay: Antiproliferative activity against human SMMC-7721 cells measured after 48 hrs by MTT assay; type: functional, cell-based; conditions: SMMC-7721, 48 h; how it was run: as §1
HeLa = assay: Antiproliferative activity against human HeLa cells measured after 48 hrs by MTT assay; type: functional, cell-based; how it was run: as §1
[2] = target: T1, Telomerase reverse transcriptase; assay: Inhibition of telomerase activity in human SGC-7901 cells at 0.082 to 60 ug/mL incubated for 24 hrs by TRAP-PCR-ELISA assay; conditions: dose 0.082-60 ug/mL

| pIC50 (HepG2) | pIC50 [1] | pIC50 (SGC-7901) | pIC50 (SMMC-7721) | pIC50 (HeLa) | inhibition [2] | SMILES |
| --- | --- | --- | --- | --- | --- | --- |
| 5.16 | 5.19 | 5.64 | 5.54 | 5.58 |  | COc1cc(OC)c(C(=O)c2ccc(OC)c(OC(=O)CCC(=O)OC[C@@H]3C=C[C@H](n4cc(C)c(=O)[nH]c4=O)O3)c2)cc1OC |
| 4.69 |  | 5.08 | 4.65 | 4.75 |  | COc1ccc(C(=O)c2ccc(F)cc2)cc1OC(=O)CCC(=O)OC[C@@H]1C=C[C@H](n2cc(C)c(=O)[nH]c2=O)O1 |
| 4.96 |  | 5.38 | 5.49 | 5.19 |  | COc1ccc(C(=O)c2cccc(Cl)c2)cc1OC(=O)CCC(=O)OC[C@@H]1C=C[C@H](n2cc(C)c(=O)[nH]c2=O)O1 |
|  |  |  | 4.49 | 4.52 |  | COc1ccc(C(=O)c2ccccc2OC)cc1OCC(=O)OC[C@@H]1C=C[C@H](n2cc(C)c(=O)[nH]c2=O)O1 |
| 4.62 | 4.54 | 4.99 | 4.52 | 4.68 |  | COc1ccc(C(=O)c2ccc([N+](=O)[O-])cc2)cc1OC(=O)CCC(=O)OC[C@@H]1C=C[C@H](n2cc(C)c(=O)[nH]c2=O)O1 |
|  |  |  |  |  | inactive | COc1ccc(C(=O)c2cc(Br)ccc2Cl)cc1OCC(=O)OC[C@@H]1C=C[C@H](n2cc(C)c(=O)[nH]c2=O)O1 |
